Test results taken from ChEMBL document CHEMBL4038302, “Fibroblast Activation Protein α Activated Tripeptide Bufadienolide Antitumor Prodrug with Reduced Cardiotoxicity” (J Med Chem, 2017).
Blank lines part the entries; values can stand above or below the compound they belong to.

What was measured:
[1] = molecular target: T1, Prolyl endopeptidase FAP (Homo sapiens, UniProt Q12884); assay: (§1) Prodrug activation assessed as recombinant human FAP-alpha mediated (S)-((3S,5R,8R,9S,10S,11S,13R,14S,17R)-11,14-dihydroxy-10,13-dimethyl-12-oxo-17-(2-oxo-2H-pyran-5-yl)hexadecahydro-1H-cyclopenta[a]phenanthren-3-yl) 2-amino-4-methylpentanoate formation by measuring intrinsic clearance after 90 mins by UPLC-MS/MS analysis; conditions: 1.5 h
T1 sequence (Q12884 whole entry): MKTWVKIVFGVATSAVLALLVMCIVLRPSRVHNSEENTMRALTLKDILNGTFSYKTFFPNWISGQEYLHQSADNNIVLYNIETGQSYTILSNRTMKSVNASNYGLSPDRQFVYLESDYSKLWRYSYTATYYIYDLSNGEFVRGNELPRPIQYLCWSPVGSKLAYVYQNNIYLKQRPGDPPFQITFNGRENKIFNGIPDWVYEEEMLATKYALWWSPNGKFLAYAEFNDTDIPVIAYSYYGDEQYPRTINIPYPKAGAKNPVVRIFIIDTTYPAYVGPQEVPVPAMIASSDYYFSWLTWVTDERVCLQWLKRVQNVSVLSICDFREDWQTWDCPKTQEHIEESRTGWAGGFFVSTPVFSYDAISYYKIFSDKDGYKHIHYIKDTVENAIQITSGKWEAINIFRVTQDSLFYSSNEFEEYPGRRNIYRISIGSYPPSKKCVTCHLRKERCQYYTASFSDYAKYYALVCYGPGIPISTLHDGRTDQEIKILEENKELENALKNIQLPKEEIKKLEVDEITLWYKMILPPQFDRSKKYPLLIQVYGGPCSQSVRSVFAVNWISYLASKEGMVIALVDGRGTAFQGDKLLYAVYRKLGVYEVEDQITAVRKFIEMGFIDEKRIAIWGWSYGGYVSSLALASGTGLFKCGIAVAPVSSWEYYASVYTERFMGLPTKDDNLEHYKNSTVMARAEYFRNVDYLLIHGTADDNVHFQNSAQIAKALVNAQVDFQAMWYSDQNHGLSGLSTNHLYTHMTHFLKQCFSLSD
Outline: (§2)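 Prodrug at 0.625–40 μmol/L incubated with rhFAPα at 0.45 μg/mL and internal standard in 0.2 mL PBS, pH 7.4, at 37 °C for 90 min. Quenched with MeCN and spun at 18 000g for 15 min; product measured by UPLC-MS/MS. S50 and Vmax fitted with an allosteric sigmoidal model; CLint = Vmax/S50. Three independent experiments.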

[2] = molecular target: T1, Prolyl endopeptidase FAP; assay: as §1, with “concentration of test compound gives half-maximal activity” for “intrinsic clearance”; conditions: 1.5 h; outline: as §2
[3] = molecular target: T1, Prolyl endopeptidase FAP; assay: Prodrug activation assessed as Vmax for recombinant human FAP-alpha mediated (S)-((3S,5R,8R,9S,10S,11S,13R,14S,17R)-11,14-dihydroxy-10,13-dimethyl-12-oxo-17-(2-oxo-2H-pyran-5-yl)hexadecahydro-1H-cyclopenta[a]phenanthren-3-yl) 2-amino-4-methylpentanoate formation after 90 mins by UPLC-MS/MS analysis; conditions: 1.5 h; outline: as §2
[4] = tested on: [H][C@]12CC[C@@]3([H])[C@@]4(O)CC[C@H](c5ccc(=O)oc5)[C@@]4(C)C(=O)[C@@H](O)[C@]3([H])[C@@]1(C)CC[C@H](OC(=O)Cc1ccc(NC(=O)[C@@H]3CCCN3C(=O)CNC(=O)OCc3ccccc3)cc1)C2; assay: Prodrug activation assessed as recombinant human FAP-alpha mediated 5-((3S,5R,8R,9S,10S,11S,13R,14S,17R)-3-(2-(4-aminophenyl)acetyl)-11,14-dihydroxy-10,13-dimethyl-12-oxohexadecahydro-1H-cyclopenta[a]phenanthren-17-yl)-2H-pyran-2-one formation by measuring concentration of test compound gives half-maximal activity after 90 mins by UPLC-MS/MS analysis; outline: as §2
[5] = tested on: [H][C@]12CC[C@@]3([H])[C@@]4(O)CC[C@H](c5ccc(=O)oc5)[C@@]4(C)C(=O)[C@@H](O)[C@]3([H])[C@@]1(C)CC[C@H](OC(=O)[C@@H](NC(=O)[C@@H]1CCCN1C(=O)CNC(=O)OCc1ccccc1)C(C)C)C2; assay: (§3) Prodrug activation assessed as recombinant human FAP-alpha mediated (S)-((3S,5R,8R,9S,10S,11S,13R,14S,17R)-11,14-dihydroxy-10,13-dimethyl-12-oxo-17-(2-oxo-2H-pyran-5-yl)hexadecahydro-1H-cyclopenta[a]phenanthren-3-yl) 2-amino-3-methylbutanoate formation by measuring concentration of test compound gives half-maximal activity after 90 mins by UPLC-MS/MS analysis; outline: as §2
[6] = tested on: [H][C@]12CC[C@@]3([H])[C@@]4(O)CC[C@H](c5ccc(=O)oc5)[C@@]4(C)C(=O)[C@@H](O)[C@]3([H])[C@@]1(C)CC[C@H](OC(=O)[C@H](C)NC(=O)[C@@H]1CCCN1C(=O)CNC(=O)OCc1ccccc1)C2; assay: as §3, with “2-aminopropanoate” for “2-amino-3-methylbutanoate”; outline: as §2
[7] = tested on: [H][C@]12CC[C@@]3([H])[C@@]4(O)CC[C@H](c5ccc(=O)oc5)[C@@]4(C)C(=O)[C@@H](O)[C@]3([H])[C@@]1(C)CC[C@H](OC(=O)[C@H](Cc1c[nH]c3ccccc13)NC(=O)[C@@H]1CCCN1C(=O)CNC(=O)OCc1ccccc1)C2; assay: as §3, with “2-amino-3-(1H-indol-3-yl)propanoate” for “2-amino-3-methylbutanoate”; outline: as §2
[8] = molecular target: T1, Prolyl endopeptidase FAP; assay: as §1, with “2-amino-3-methylbutanoate” for “2-amino-4-methylpentanoate”; conditions: 1.5 h; outline: as §2

CL [1]: 3520 µL/min/mg | S50 [2]: 11.92 µmol/L | Vmax [3]: 0.042 µmol/min/mg
Compound: CC(C)C[C@H](NC(=O)[C@@H]1CCCN1C(=O)CNC(=O)OCc1ccccc1)C(=O)O[C@H]1CC[C@@]2(C)[C@H](CC[C@@H]3[C@@H]2[C@H](O)C(=O)[C@]2(C)[C@@H](c4ccc(=O)oc4)CC[C@]32O)C1

Compound: Prolyl endopeptidase FAP (Homo sapiens)
K0.5 [4]: 3.68 µM | Vmax [4]: 0.026 µmol/min/mg | K0.5 [5]: 34.5 µM | Vmax [5]: 0.044 µmol/min/mg | K0.5 [6]: 21.3 µM | Vmax [6]: 0.494 µmol/min/mg | K0.5 [7]: 10.4 µM | Vmax [7]: 0.682 µmol/min/mg

CL [8]: 1270 µL/min/mg
Compound: CC(C)[C@H](NC(=O)[C@@H]1CCCN1C(=O)CNC(=O)OCc1ccccc1)C(=O)O[C@H]1CC[C@@]2(C)[C@H](CC[C@@H]3[C@@H]2[C@H](O)C(=O)[C@]2(C)[C@@H](c4ccc(=O)oc4)CC[C@]32O)C1
